Hits are enriched below; roughly 2% of the tested compounds scored in any of these assays.
Granule exo inh = LAMP-1 surface exposure blockers, TALL-104 cells – cell-based, flow cytometry, MLPCN library, primary screen; 360,000 compounds, 0.66% hits; inhibition, % at 10 µM; TALL-104 LAMP-1 surface exposure; cells stimulated with thapsigargin and PMA;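 active means inhibition above about 55%, limit read from the data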
FGF22 binding = binders of human FGF22 protein, primary screen, FGF22 synaptogenesis inhibitor project, biophysical, thermal shift, single point | activity (Tm shift, normalised), % at 9.99 µM | 340,000 compounds, 1.5% hits | recombinant FGF22 thermal shift, SYPRO orange fluorescence; percent of sucrose octasulfate shift, DMSO zero | Fibroblast growth factor 22 (Homo sapiens), Q9HCT0;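 active means mean Tm shift, scaled 0 neutral to 100 positive control, at about 1.3% or above, every replicate too, limit read from the data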
DAGLB inhibitor = DAGLB lipase inhibitors, primary screen, biochemical, fluorescence, HTS. Diacylglycerol lipase-beta (Homo sapiens), Q8NCG7. HEK293T DAGLB membrane lysate, EnzChek fluorogenic substrate. inhibition, % at 5.17 µM. 340,000 compounds, 0.059% hits. AID 504411, 2011; in the data active means inhibition above about 34%;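 further: 0% = enzyme with vehicle and 100% = wells lacking enzyme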
VLA-4 inh = inhibition in human VLA-4 binding assay, primary screen, VLA-4 allosteric modulator project, MLPCN library, flow cytometry, VLA-4 expressing cells | Integrin alpha-4 (Homo sapiens), P13612 | ligand binding flow cytometry | inhibition, % (about 7 µM as worked out from the volumes in the protocol) | 330,000 compounds, 0.2% hits | AID 2557, 2010; in the data active means inhibition above about 50%
Target sequence (P13612 whole entry, looked up): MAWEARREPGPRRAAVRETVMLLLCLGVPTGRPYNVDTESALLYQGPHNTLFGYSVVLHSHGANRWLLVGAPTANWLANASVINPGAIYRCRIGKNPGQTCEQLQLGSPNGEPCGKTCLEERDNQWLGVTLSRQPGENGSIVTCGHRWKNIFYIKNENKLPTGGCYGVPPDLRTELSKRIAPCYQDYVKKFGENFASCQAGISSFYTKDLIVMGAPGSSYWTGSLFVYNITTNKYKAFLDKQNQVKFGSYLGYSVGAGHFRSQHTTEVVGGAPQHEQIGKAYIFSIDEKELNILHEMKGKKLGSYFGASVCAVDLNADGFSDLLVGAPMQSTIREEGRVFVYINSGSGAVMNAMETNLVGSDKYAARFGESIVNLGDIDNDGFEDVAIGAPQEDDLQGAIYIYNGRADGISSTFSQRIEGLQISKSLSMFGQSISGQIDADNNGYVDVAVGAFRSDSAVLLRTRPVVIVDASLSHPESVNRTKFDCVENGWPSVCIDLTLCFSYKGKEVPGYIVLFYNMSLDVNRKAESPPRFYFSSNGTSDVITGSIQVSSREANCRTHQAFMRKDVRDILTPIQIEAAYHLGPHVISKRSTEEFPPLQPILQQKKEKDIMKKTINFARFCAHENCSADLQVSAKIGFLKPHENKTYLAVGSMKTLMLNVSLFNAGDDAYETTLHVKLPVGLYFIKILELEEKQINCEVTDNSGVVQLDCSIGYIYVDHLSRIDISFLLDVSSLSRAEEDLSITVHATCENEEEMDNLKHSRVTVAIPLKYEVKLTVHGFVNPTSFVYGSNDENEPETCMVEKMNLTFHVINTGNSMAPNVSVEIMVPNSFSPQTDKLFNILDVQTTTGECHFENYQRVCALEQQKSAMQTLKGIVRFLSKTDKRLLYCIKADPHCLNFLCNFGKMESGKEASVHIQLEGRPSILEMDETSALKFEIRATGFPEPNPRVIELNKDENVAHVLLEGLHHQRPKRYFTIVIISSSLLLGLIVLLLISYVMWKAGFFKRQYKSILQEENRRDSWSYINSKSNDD
MT1-MMP act inh = blockers of MT1-MMP proenzyme processing, primary screen, HT1080 RFP-PRO-GFP cells, GFP/RFP fluorescence; Matrix metalloproteinase-14 (Homo sapiens), P50281; GFP/RFP ratio fluorescence, overnight; percent of plate control window, DMSO zero; GFP/RFP ratio change, % at 20 µM; 360,000 compounds, 0.061% hits;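 active means GFP/RFP ratio change of at least 30% with cell ATP level not reduced by more than half and red fluorescence within 50% of control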
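Test system: HT1080 RFP-PRO-GFP cells; Benchmarks: DMSO and RFP-L50D-GFP cell wells; Timing: cells overnight before dosing, compound overnight, 37 °C, 5% CO2; Compound: one 20 µM compound dose with 1% DMSO; Read-out: GFP/RFP fluorescence ratio.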
ABCB6 inh MLPCN = ABCB6 transporter inhibitors, primary screen, K562-ABCB6 cells, flow cytometry, MLPCN library | 360,000 compounds, 0.19% hits | ATP-binding cassette sub-family B member 6 (Homo sapiens), Q9NP58 | fluorescence ratio to DMSO, % at 10 µM | K562-ABCB6 porphyrin accumulation, 1 h; hits give low values;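 active means fluorescence ratio to DMSO below 75%, the collection mean minus 3 SD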;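 further: signal is porphyrin accumulated inside mitochondria; 100% equals median channel fluorescence of DMSO control wells; lower ratio means ABCB6 inhibition with less porphyrin fluorescence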
VLA-4 mod pick = retest of VLA-4 allosteric modulators, confirmation, cell-based, cherry-picked plates, U937, HUTS-21 LIBS antibody. shares compounds with VLA-4 inh. U937 cells, HUTS-21 LIBS mAb binding, flow cytometry; LDV ligand present at threefold Kd. inhibition, % at 6.7 µM. 1,300 compounds, 2% hits; in the data active means inhibition above about 40%;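 further: 0% = ligand without compound and 100% = no ligand background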
Numbers without * were called inactive; / = no result shown.

SMILES	Granule exo inh	FGF22 binding	DAGLB inhibitor	VLA-4 inh	MT1-MMP act inh	ABCB6 inh MLPCN	VLA-4 mod pick
O=C(c1cc(Br)ccc1Cl)N1CCN(c2ccc(N3CCOCC3)nn2)CC1	5	0	-4	51*	6	90	3
COc1ccc2[nH]cc(CCNC(=O)Cc3ccc(Br)cc3)c2c1	4	0	-2	1	2	102	/
CC1(C)CC(NCCN2CCN(C3=CC(=C(C#N)C#N)CC(C)(C)C3)CC2)=CC(=C(C#N)C#N)C1	-2	45*	1	50*	-4	96	5
CCc1ccc(NC(=O)Cn2cnc([N+](=O)[O-])c2)cc1	-9	0	1	54*	-3	97	7
COc1ccc(S(=O)(=O)N(C)C[C@H]2Oc3c(NC(=O)Nc4ccc5c(c4)OCO5)cccc3C(=O)N([C@@H](C)CO)C[C@H]2C)cc1	/	0	/	/	/	/	/
O=C1C=C(c2ccc(-c3ccccc3)cc2)C[C@@H](c2ccc(F)cc2)C1	-8	0	0	30	5	95	/
CC1CCCC(C)N1C(=O)COC(=O)c1ccccc1O (stereo not given)	3	0	-4	-3	1	94	7
CC(=O)Oc1c(S(=O)(=O)c2ccccc2)c(C)nn1C(C)(C)C	0	/	-1	26	4	91	/
O=C(Nc1ccc(OC(F)F)cc1)c1cc(S(=O)(=O)N2CCCCC2)ccc1N1CCOCC1	-4	-1	-1	18	2	95	9
CN(C)C(=O)c1cccc(-c2ccc3c(c2)[C@@H]2[C@@H](CCN2C(=O)c2ccccc2)[C@H](CO)N3C)c1	/	0	/	/	/	/	/
O=C1COc2ccc(N3C(=O)c4ccccc4C3=O)cc2N1	/	/	/	52*	/	/	9
CC(C)C(NC(=O)c1ccccc1)c1nnc(SCC(=O)Nc2nccs2)n1C (stereo not given)	-3	/	-2	58*	-2	99	3
CO[C@H]1CN(C)C(=O)c2ccc(NC(=O)c3ccno3)cc2OC[C@@H](C)NC[C@H]1C	/	0	/	/	/	/	/
Cc1nc([N+](=O)[O-])c(NCCO)n1Cc1ccccc1	2	/	2	54*	4	97	3
CCSc1nnc2c(n1)OC1(CCCC1)Nc1ccccc1-2	-6	0	-6	55*	2	100	0
Nc1cccc(S(=O)(=O)Nc2ccc(Br)cc2)c1	-2	1	0	5	0	96	/
CN(C)CCCC(=O)c1ccc2c(c1)OCO2	1	/	-1	12	4	104	/
CC(C)C(NS(=O)(=O)c1ccc2c(c1)oc(=O)n2C)C(=O)N1CCN(c2ccccc2F)CC1 (stereo not given)	0	0	0	53*	-1	105	-13
CCOC(=O)C1(S(=O)(=O)c2ccccc2)CCN(Cc2ccc(Cl)cc2)CC1	3	/	-3	74*	3	93	-1
O=C(COc1ccc(/C=N/NC(=O)c2cc3ccccc3o2)cc1Cl)Nc1ccccc1	-1	/	3	78*	-52	91	61*
Cc1ccc(S(=O)(=O)N(C)C)cc1NC(=O)c1cc(S(=O)(=O)N2CCCCC2)ccc1N1CCOCC1	-9	0	-1	/	2	78	0
Cn1c2ccccc2c2ncn(Cc3ccco3)c(=O)c21	-3	/	2	55*	6	93	0
C=CCNc1nc(-c2cccc(OC)c2O)nc2ccccc12	-3	/	-2	-12	-5	95	/
C/C(=N\NC(=O)c1ccncc1)c1cc2ccccc2o1	-2	0	0	-5	7	104	/
COc1ccccc1OCC(=O)N/N=C1/C=C(C)CC1	0	43*	1	7	3	100	/
SMILES	Granule exo inh	FGF22 binding	DAGLB inhibitor	VLA-4 inh	MT1-MMP act inh	ABCB6 inh MLPCN	VLA-4 mod pick
CCC(=O)Nc1ccc2c(c1)C(=O)N(C)[C@@H]1CC[C@H](CC(=O)NCC3CCCCC3)O[C@H]1CO2	/	0	/	/	/	/	/
CC(C)C(=O)Nc1ccc2c(c1)C(=O)N(C)[C@@H]1CC[C@@H](CC(=O)NCC3CC3)O[C@H]1CO2	/	-1	/	/	/	/	/
N#Cc1cccc(S(=O)(=O)NCC(=O)NCc2ccc3c(c2)OCO3)c1	-4	0	2	12	2	94	/
CN1CCC(N(C)S(=O)(=O)c2ccc(NC(=O)COc3ccc(F)cc3)cc2)CC1	-2	-1	-3	50*	1	100	13
CN1CCN(S(=O)(=O)c2ccc([N+](=O)[O-])cc2)CC1	4	0	0	3	3	95	/
Cc1c(Cl)ccc2sc(NC(=O)c3ccco3)nc12	-1	0	-8	54*	1	97	2
CC1(C)CC(N2CCCC2)=CC(=[N+]2CCCCC2)C1	-1	0	0	50*	-7	93	-9
CCOC(=O)C1CCCN(S(=O)(=O)c2cc3[nH]c(=O)c(=O)[nH]c3cc2C)C1 (stereo not given)	-4	0	-1	50*	3	95	-7
Cc1ccc(S(=O)(=O)N(C)C[C@H]2Oc3ncc(-c4ccncc4)cc3C(=O)N([C@H](C)CO)C[C@@H]2C)cc1	/	0	/	/	/	/	/
CC(CCc1ccccc1)NC(=O)C(C)OC(=O)c1ccco1 (stereo not given)	-8	0	4	4	2	92	/
COc1ccc(CNC(=O)CN(C)S(=O)(=O)c2ccccc2)cc1	-3	0	1	52*	2	95	1
COc1cc(NC(=O)C(c2ccccc2)c2ccccc2)c(C(=O)O)cc1OC	-2	0	3	9	2	99	-2
O=C(N/N=C/c1cccnc1)c1ccccc1Cl	-1	0	-4	-5	0	95	/
O=C(C[C@@H]1CC[C@H](NC(=O)CN2CCOCC2)[C@H](CO)O1)NCCc1ccncc1	/	0	/	/	/	/	/

Screening data: PubChem BioAssay, several laboratories
